From ChEMBL document CHEMBL4364242, “Novel cationic bis(acylhydrazones) as modulators of Epstein-Barr virus immune evasion acting through disruption of interaction between nucleolin and G-quadruplexes of EBNA1 mRNA” (Eur J Med Chem, 2019)
Calls of active or inactive are those of the source. No cut-off for these calls is given here.

How the values were obtained:
NCI-H1299 [1] = test: Effect on OVA expression in human H1299 cells at 10 uM incubated for 40 hrs by western blot analysis; type: functional; parameters: unit not given here
Procedure, shortened: (§1)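 OVA or 235GAr-OVA constructs transiently transfected into H1299 cells, followed by 40 h exposure to 10 μM compound or DMSO. Whole-cell lysates immunoblotted with rabbit anti-OVA; signal normalized to GAPDH. Experiments repeated at least three times.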

[2] = Growth inhibition of human MUTU-I cells incubated for 48 hrs by MTT assay
Procedure, shortened: (§2)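 Mutu-1 EBV-positive Burkitt lymphoma cells, about 30,000 per well, treated with compound (0.5–100 μM) or DMSO for 24 or 48 h. MTT (5 mg/mL) added for 4 h, formazan dissolved in isopropanol/0.1 N HCl/10% Triton X-100, absorbance at 540 nm; viability expressed versus DMSO.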

[3] = Binding affinity to […] (unknown origin) assessed as increase in melting temperature at 1 uM by fluorescence method
Procedure, shortened: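 Labeled F-myc22-T DNA (5'-FAM/3'-TAMRA) melted with 1 μM ligand in K-1 buffer (10 mM LiAsO2Me2, 1 mM KCl, 99 mM LiCl, pH 7.3). Ramp 0.5 °C/min from 25 to 95 °C. Tm taken from first-derivative maxima and ΔTm calculated versus ligand-free control.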

NCI-H1299 [4] = test: Effect on 235Gar-OVA expression in human H1299 cells at 10 uM incubated for 40 hrs by western blot analysis; type: functional; parameters: unit not given here; procedure, shortened: as §1
[5] = Inhibition of recombinant NCL (unknown origin)/EB virusG4-EBNA1 mRNA interaction at 10 uM by RNA pull-down assay
Procedure, shortened: (§3)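 Biotin-TEG RNA (g4-EBNA1 or non-G4 GM) folded in 10 mM Tris pH 7.5, 100 mM KCl, 0.1 mM EDTA (95 °C 5 min, cooled 2 °C/min), then bound to blocked streptavidin beads. 200 ng recombinant NCL added for 90 min at room temperature with 10 μM compound or DMSO. Beads washed up to 800 mM KCl; eluates western-blotted for NCL.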

[6] = Inhibition of human NCL/EB virus G4-EBNA1 mRNA interaction in human MUTU-I cells assessed as reduction in PLA signals per cell at 5 uM incubated for […] by proximity ligation assay (reference value: 1.68 +/- 0.44); type: cell-based
Procedure, shortened: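 Mutu-1 cells carrying endogenous EBNA1 treated 36 h with 5 μM compound or DMSO. Processed by EBNA1 mRNA in situ hybridization combined with an anti-nucleolin PLA; nuclear PLA dots per cell counted across two biological replicates, ≥200 cells per sample.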

[7] = Displacement of TO from EB virus g4-EBNA1 mRNA measured after 5 mins by FID assay; parameters: species or system human gammaherpesvirus 4
Procedure, shortened: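 g4-EBNA1 RNA annealed 95 °C 5 min in K100 buffer (10 mM KAsO2Me2, 100 mM KCl, 1 mM EDTA, 1% DMSO), then mixed with TO; final 0.25 μM RNA and 0.5 μM TO, ligand 0–2.5 μM. Fluorescence read after 5 min shaking (485/520 nm), in duplicate. Displacement = 100×(1−F/F0); DC50 interpolated from the curve.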

[8] = Inhibition of recombinant NCL (unknown origin)/GM mRNA (unknown origin) interaction at 10 uM by RNA pull-down assay; procedure, shortened: as §3
[9] = Inhibition of native NCL/EB virus G4-EBNA1 mRNA interaction in human H1299 cells assessed as reduction in PLA signals per cell at 5 uM incubated for overnight by proximity ligation assay (reference value: 1.83 +/- 0.54); type: cell-based
human gammaherpesvirus 4 [10] = test: Binding affinity to EBNA1 G4-quadruplex in human H1299 cells assessed as EB virus EBNA1 expression at 10 uM incubated for 40 hrs by western blot analysis; type: cell-based
Procedure, shortened: (§4)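 H1299 cells in RPMI-1640 with 10% FBS at 37 °C, 5% CO2, transiently transfected with EBNA1 or EBNA1ΔGAr constructs, then treated with 10 μM compound (DMSO vehicle) for 40 h. Lysates taken 48 h post-transfection and western blotted with anti-EBNA1 (OT1X). Levels normalized to GAPDH; at least three repeats.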

NCI-H1299 [11] = test: Immunostimulatory activity in human H1299 cells transfected with murine MHC class I Kb and 235GAr-OVA cocultured with mouse CD8+ T-cells assessed as increase in IL-2 level at 5 or 10 uM incubated for 3 days by ELISA; type: functional
Procedure, shortened: (§5)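 H1299 cells co-transfected with mouse Kb and OVA or GAr-OVA, treated with 5 or 10 μM compound or DMSO. After 40 h, 10^5 cells co-cultured with 4×10^5 naive OT-I CD8+ T cells from female mouse lymph nodes, 37 °C, for 3 days. IL-2 in supernatant measured by ELISA.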

[12] = Growth inhibition of human MUTU-I cells incubated for 24 hrs by MTT assay; procedure, shortened: as §2
NCI-H1299 [13] = test: Immunostimulatory activity in human H1299 cells transfected with murine MHC class I Kb and OVA cocultured with mouse CD8+ T-cells assessed as increase in IL-2 level at 5 or 10 uM incubated for 3 days by ELISA; type: functional, cell-based; procedure, shortened: as §5
Homo sapiens = species on record: Homo sapiens; test: Binding affinity to […] assessed as increase in melting temperature at 1 uM by fluorescence method
Procedure, shortened: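 F-25TAG-T telomeric DNA (5'-FAM/3'-TAMRA) melted with 1 μM ligand in K-100 buffer (10 mM LiAsO2Me2, 100 mM KCl, pH 7.3). Heating 25–95 °C at 0.5 °C/min. ΔTm derived from first-derivative Tm maxima relative to the no-ligand run.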

NCI-H1299 [14] = test: Effect on 235Gar-OVA expression in human H1299 cells incubated for 40 hrs by western blot analysis; type: functional, cell-based
Procedure, shortened: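 235GAr-OVA-transfected H1299 cells treated 40 h with compound at 0, 7.5, 10 or 15 μM. Anti-OVA western blot with band intensities normalized to GAPDH.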

human gammaherpesvirus 4 [15] = test: Binding affinity to EB virus F-g4-EBNA1 mRNA assessed as increase in melting temperature at 1 uM by fluorescence method
human gammaherpesvirus 4 [16] = test: Binding affinity to EBNA1 G4-quadruplex in human H1299 cells assessed as EB virus EBNA1 deleted GAr expression at 10 uM incubated for 40 hrs by western blot analysis; type: cell-based; procedure, shortened: as §4
NCI-H1299 [17] = test: Immunostimulatory activity in human H1299 cells transfected with murine MHC class I Kb and 235GAr-OVA cocultured with mouse CD8+ T-cells assessed as increase in IL-2 level at 10 uM incubated for 3 days by ELISA; type: functional
Procedure, shortened: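 Kb/235GAr-OVA co-transfected H1299 cells, exposed to compound for 40 h, then 10^5 cells incubated 3 days at 37 °C with 4×10^5 OT-I CD8+ T cells. Supernatant IL-2 quantified by ELISA.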

Question: With `C[n+]1ccc(/C=N/NC(=O)c2ccc3ccc4ccc(C(=O)N/N=C/c5cc[n+](C)c6ccccc56)nc4c3n2)c2ccccc21.[I-].[I-]` as the molecule, how does the Activity (NCI-H1299 [1]) read?
Answer: 96

Question: And the GI50 at 48 h [2]?
Answer: 20 µM

Question: And the ΔTm [3]?
Answer: 15 to 30 °C

Question: And the Activity (NCI-H1299 [4])?
Answer: 189

Question: What about the fold change (FC) [5] of the same molecule?
Answer: 10

Question: And the Activity [6]?
Answer: 0.59

Question: And the IC50 [7]?
Answer: 0.3 µM

Question: What about the inhibition [8] of the same molecule?
Answer: inactive

Question: And the Activity [9]?
Answer: 0.4

Question: And the Activity (human gammaherpesvirus 4 [10])?
Answer: Active

Question: What about the “fold change (FC)” value (NCI-H1299 [11]) of the same molecule?
Answer: >2

Question: And the GI50 at 24 h [12]?
Answer: 50 to 100 µM

Question: And the Activity (NCI-H1299 [13])?
Answer: inactive

Question: And the ΔTm (Homo sapiens)?
Answer: 15 to 30 °C

Question: And the Activity (NCI-H1299 [14])?
Answer: Dose-dependent effect

Question: And the ΔTm (human gammaherpesvirus 4 [15])?
Answer: 20 to 30 °C

Question: And the Activity (human gammaherpesvirus 4 [16])?
Answer: inactive

Question: With `C[n+]1ccc(/C=N/NC(=O)c2cccc(C(=O)N/N=C/c3cc[n+](C)c4ccccc34)n2)c2ccccc21.[I-].[I-]` as the molecule, how does the Activity (NCI-H1299 [1]) read?
Answer: 101

Question: What about the GI50 at 48 h [2] of the same molecule?
Answer: ≥ 100 µM

Question: What about the ΔTm [3] of the same molecule?
Answer: 15 to 30 °C

Question: What about the Activity (NCI-H1299 [4]) of the same molecule?
Answer: 162

Question: And the fold change (FC) [5]?
Answer: 10

Question: What about the IC50 [7] of the same molecule?
Answer: 0.26 µM

Question: What about the inhibition [8] of the same molecule?
Answer: inactive

Question: What about the “fold change (FC)” value (NCI-H1299 [17]) of the same molecule?
Answer: >2

Question: What about the Activity [9] of the same molecule?
Answer: 0.27

Question: And the Activity (human gammaherpesvirus 4 [10])?
Answer: Active

Question: What about the GI50 at 24 h [12] of the same molecule?
Answer: > 100 µM

Question: What about the Activity (NCI-H1299 [13]) of the same molecule?
Answer: inactive

Question: What about the ΔTm (Homo sapiens) of the same molecule?
Answer: 15 to 30 °C

Question: And the Activity (NCI-H1299 [14])?
Answer: Dose-dependent effect

Question: What about the Activity (human gammaherpesvirus 4 [15]) of the same molecule?
Answer: Active

Question: And the Activity (human gammaherpesvirus 4 [16])?
Answer: inactive
